Assay results from ChEMBL document CHEMBL1133684, “Novel cannabinol probes for CB1 and CB2 cannabinoid receptors” (J Med Chem, 2000).

Tests used:
[1] = target: T1, Cannabinoid receptor 1 (Homo sapiens, UniProt P21554); test: Binding affinity was determined for Cannabinoid receptor 1
[2] = target: T2, Cannabinoid receptor 2 (Homo sapiens, UniProt P34972); test: Binding affinity was determined for Cannabinoid receptor 2
Method in brief: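 Radioligand displacement on P2 membrane preparations, filtration method. Test compounds kept as 1 mg/mL stocks in absolute ethanol at -20 °C.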

[3] = target: Cannabinoid receptor (Homo sapiens) (UniProt P34972+P21554); test: Ratio of Ki of CB1 receptor to that of CB2 receptor; assay type: protein assay
Chain of Cannabinoid receptor (Homo sapiens) (P21554 whole entry, looked up): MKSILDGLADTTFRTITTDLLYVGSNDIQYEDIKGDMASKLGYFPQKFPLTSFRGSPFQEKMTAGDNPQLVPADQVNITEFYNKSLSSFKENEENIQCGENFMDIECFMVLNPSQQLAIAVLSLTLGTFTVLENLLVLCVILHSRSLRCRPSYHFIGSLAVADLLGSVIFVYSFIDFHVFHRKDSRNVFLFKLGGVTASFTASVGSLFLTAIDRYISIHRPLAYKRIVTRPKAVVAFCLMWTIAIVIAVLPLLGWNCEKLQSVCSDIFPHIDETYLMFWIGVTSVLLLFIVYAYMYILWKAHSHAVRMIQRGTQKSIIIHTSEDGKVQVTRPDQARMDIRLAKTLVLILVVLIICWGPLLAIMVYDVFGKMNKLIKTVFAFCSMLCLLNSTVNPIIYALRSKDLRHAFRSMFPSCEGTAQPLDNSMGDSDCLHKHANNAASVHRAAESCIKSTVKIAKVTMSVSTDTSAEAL
Chain of Cannabinoid receptor (Homo sapiens) (P34972 whole entry, looked up): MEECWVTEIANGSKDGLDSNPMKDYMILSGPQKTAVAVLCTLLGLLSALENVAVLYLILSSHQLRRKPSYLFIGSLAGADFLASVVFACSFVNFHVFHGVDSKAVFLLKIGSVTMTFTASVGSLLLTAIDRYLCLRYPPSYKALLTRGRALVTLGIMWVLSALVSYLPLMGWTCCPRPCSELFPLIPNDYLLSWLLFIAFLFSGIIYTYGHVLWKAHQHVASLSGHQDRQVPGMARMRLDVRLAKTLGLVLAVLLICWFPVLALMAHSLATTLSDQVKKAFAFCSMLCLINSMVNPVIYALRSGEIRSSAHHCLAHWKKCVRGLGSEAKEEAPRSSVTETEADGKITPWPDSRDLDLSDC

[4] = target: T2, Cannabinoid receptor 2; test: Binding affinity was determined for cannabinoid receptor 2
Method in brief: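 Radioligand displacement on P2 membrane preparations, filtration method. Test compounds kept as 1 mg/mL stocks in absolute ethanol at -20 °C. Displacement curves came from incubating the drugs with 1 nM [³H][…].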

[5] = target: T1, Cannabinoid receptor 1; test: Compound was tested for inhibition of Adenylyl cyclase in cannabinoid receptor 1 (CB1).

T1 sequence (P21554 whole entry): as the sequence (P21554 whole entry, looked up) above
T2 sequence (P34972 whole entry): as the sequence (P34972 whole entry, looked up) above

SMILES	Ki [1] [nM]	Ki [2] [nM]	Ratio [3]	Ki [4] [nM]	Ki [5] [nM]
CCCCCCC(C)(C)c1cc(OC)c2c(c1)OC(C)(C)c1ccc(C(=O)OCc3ccc4ccccc4c3)cc1-2	> 10000	> 10000			
CCCCCCC(C)(C)c1cc(OC)c2c(c1)OC(C)(C)c1ccc(C)cc1-2	681	286	2.4		
CCCCCCC(C)(C)c1ccc2c(c1)OC(C)(C)c1ccc(C(=O)OC)cc1-2	558	276	2		
CCCCCCC(C)(C)c1cc(OC)c2c(c1)OC(C)(C)c1ccc(C(=O)OCc3ccccc3)cc1-2	> 10000	> 10000			
CCCCCCOC(=O)c1ccc2c(c1)-c1c(OC)cc(C(C)(C)CCCCCC)cc1OC2(C)C	> 10000	> 10000			
CCCCCCC(C)(C)c1cc(O)c2c(c1)OC(C)(C)c1ccc(CO)cc1-2	0.1		0.5		
CCCCCCC(C)(C)c1cc(O)c2c(c1)OC(C)(C)c1ccc(C)cc1-2	1		0.4	2.24	2
CCCCCCC(C)(C)c1ccc2c(c1)OC(C)(C)c1ccc(CO)cc1-2	2	1	2		
CCCCCCC(C)(C)c1cc(O)c2c(c1)OC(C)(C)c1ccc(C(=O)OC)cc1-2	14	3.8	3.7		
CCCC(C)(C)c1ccc(-c2cc(C)ccc2C(C)C)c(O)c1	875		7.7		
CCCCCCC(C)(C)c1cc(OC)c2c(c1)OC(C)(C)c1ccc(C(=O)OC(C)C)cc1-2	> 10000	> 10000			
CCCC(C)(C)c1cc(O)c2c(c1)OC(C)(C)c1ccc(C)cc1-2	42	6	7		
CCCCCCC(C)(C)c1ccc(-c2cc(C)ccc2C(C)C)c(O)c1	33		10		
CCCC(C)(C)c1ccc2c(c1)OC(C)(C)c1ccc(C(=O)OC)cc1-2	> 10000	611	> 16.4		
CCCC(C)(C)c1ccc2c(c1)OC(C)(C)c1ccc(CO)cc1-2		67	3		
CCCCCCC(C)(C)c1cc(OC)c2c(c1)OC(C)(C)c1ccc(C(=O)OCCC)cc1-2	1730	214	8.1		
CCCCCCC(C)(C)c1ccc2c(c1)OC(C)(C)c1ccc(C)cc1-2	434	167	2.6		
CCCCCCC(C)(C)c1cc(OC)c2c(c1)OC(C)(C)c1ccc(C(=O)OC)cc1-2	> 10000	529	> 18.9		
